Measurements as given in ChEMBL document CHEMBL1828581 (J Med Chem, 2011).
Active and inactive are the calls of the source. The rule behind the calls is not given here.

Tests used:
[1] = Dissociation constant, pKa of the compound with quinoline heteroaromatic N atom by pH titration method; format: physicochemical
[2] = Dissociation constant, pKa of the compound with basic tertiary amino group by pH titration method; format: physicochemical
[3] = Inhibition of beta-hematin formation assessed as equivalents of drug relative to hematin for 50% inhibition at pH 4.5 by BHIA assay; format: functional
How it was run: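 β-Hematin formation mediated by 4.5 M acetate, pH 4.5, in a 96-well plate format. Unconverted hematin is dissolved with 5% (v/v) aqueous pyridine at pH 7.5, which leaves β-hematin undissolved. Result expressed as equivalents of compound relative to hematin at 50% inhibition.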

[4] = test system: Plasmodium falciparum; assay: Antimalarial activity against erythrocyte stages of chloroquine-resistant Plasmodium falciparum K1 infected in human erythrocytes by lactate dehydrogenase assay; format: functional, organism-based
How it was run: (§1)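 Asexual blood-stage P. falciparum in continuous culture (modified Trager–Jensen), read out by parasite lactate dehydrogenase. Stocks are 2 mg/mL in DMSO or methanol. […] IC50 comes from nonlinear dose–response fitting.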

[5] = test system: Plasmodium falciparum; assay: Antimalarial activity against erythrocyte stages of chloroquine-sensitive Plasmodium falciparum D10 infected in human erythrocytes by lactate dehydrogenase assay; format: functional, organism-based; how it was run: as §1
[6] = test system: Plasmodium falciparum; assay: Resistance index, ratio of IC50 for chloroquine-resistant Plasmodium falciparum K1 to IC50 for chloroquine-sensitive Plasmodium falciparum D10; format: functional
How it was run: (§2)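 Resistance index is the IC50 against the resistant strain divided by the IC50 against D10. Both IC50s come from the lactate dehydrogenase growth assay on asexual blood stages, run by the same serial-dilution protocol.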

[7] = test system: CHO; assay: Cytotoxicity against CHO cells by MTT assay; format: cell-based; conditions: Cricetulus griseus
How it was run: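 CHO cells, MTT colorimetric growth read-out. Compound from a 2 mg/mL stock, tested from 100 μg/mL in 10-fold serial dilutions in complete medium (5 concentrations, lowest 0.01 μg/mL). Emetine reference. IC50 from nonlinear dose–response fitting; mean ± SEM, n = 3.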

[8] = Selectivity index, ratio of IC50 for CHO cells to IC50 for chloroquine-sensitive Plasmodium falciparum D10; format: toxicity, cell-based; conditions: hamster, read-out: Ratio IC50
How it was run: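 The D10 value came from parasite lactate dehydrogenase read-out on erythrocytic cultures, 10 two-fold dilutions from 100 ng/mL, with nonlinear dose–response fitting.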

[9] = biological target: T1, Chloroquine resistance transporter (Plasmodium falciparum) (UniProt Q9N623); assay: Inhibition of chloroquine-sensitive Plasmodium falciparum D10 chloroquine resistance transporter expressed in xenopus laevis oocytes assessed as inhibition of [3H]chloroquine uptake after 1 to 2 hrs; format: cell-based; conditions: Oocyte
T1 sequence (whole entry): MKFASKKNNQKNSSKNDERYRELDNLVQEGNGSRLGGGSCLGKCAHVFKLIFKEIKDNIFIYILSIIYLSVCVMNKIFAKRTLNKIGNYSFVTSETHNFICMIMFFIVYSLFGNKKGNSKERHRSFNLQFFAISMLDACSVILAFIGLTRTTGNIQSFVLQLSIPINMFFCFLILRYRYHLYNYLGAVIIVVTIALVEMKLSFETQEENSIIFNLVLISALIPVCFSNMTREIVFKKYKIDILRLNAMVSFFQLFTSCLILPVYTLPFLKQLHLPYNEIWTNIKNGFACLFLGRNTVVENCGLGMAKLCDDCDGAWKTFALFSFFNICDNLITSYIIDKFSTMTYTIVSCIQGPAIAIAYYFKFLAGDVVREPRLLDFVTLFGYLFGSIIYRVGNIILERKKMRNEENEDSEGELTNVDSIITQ

[10] = test system: Plasmodium berghei; assay: Antimalarial activity against Plasmodium berghei infected in NMRI mouse assessed as parasitized red blood cells level at 100 mg/kg, po administered on day 0, 1 and 2 after postinfection measured on day 4 (reference value: 78%); format: functional
[11] = test system: Plasmodium berghei; assay: Antimalarial activity against Plasmodium berghei infected in NMRI mouse assessed as parasitized red blood cells level at 30 mg/kg, po administered on day 0, 1 and 2 after postinfection measured on day 4 (reference value: 78%); format: functional
[12] = test system: Plasmodium berghei; assay: Antimalarial activity against Plasmodium berghei infected in NMRI mouse assessed as host survival time at 100 mg/kg, po administered on day 0, 1 and 2 after postinfection (reference value: 4 days); format: functional
How it was run: (§3)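 P. berghei in female NMRI mice (modified Peters 4-day test): 0.2 mL of donor blood diluted to 10^8 parasitized erythrocytes/mL given i.v. Oral dosing starts 4 h postinfection, with further daily doses at 24, 48 and 72 h by regimen. Groups of 3 treated and 5 untreated mice. Survival followed to day 30, and survivors are checked for parasitemia.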

[13] = test system: Plasmodium berghei; assay: Antimalarial activity against Plasmodium berghei infected in NMRI mouse assessed as host survival time at 30 mg/kg, po administered on day 0, 1 and 2 after postinfection (reference value: 4 days); format: functional; how it was run: as §3
[14] = test system: Plasmodium berghei; assay: Antimalarial activity against Plasmodium berghei infected in NMRI mouse assessed as reduction of parasitemia level at 100 mg/kg, po administered on day 0, 1 and 2 after postinfection (reference value: 0.11%); format: functional; parameters: scale not given: the % may be the effect or the level left
[15] = test system: Plasmodium berghei; assay: Antimalarial activity against Plasmodium berghei infected in NMRI mouse assessed as reduction of parasitemia level at 30 mg/kg, po administered on day 0, 1 and 2 after postinfection (reference value: 0.13%); format: functional; parameters: scale not given: the % may be the effect or the level left
[16] = biological target: T2, Chloroquine resistance transporter (Plasmodium falciparum, UniProt Q9N623); assay: Inhibition of chloroquine-resistant Plasmodium falciparum Dd2 chloroquine resistance transporter expressed in xenopus laevis oocytes assessed as inhibition of [3H]chloroquine uptake after 1 to 2 hrs; format: cell-based, Oocyte
T2 sequence (Q9N623 whole entry): T1 sequence (whole entry)

[17] = test system: Plasmodium falciparum; assay: Antimalarial activity against erythrocyte stages of chloroquine-resistant Plasmodium falciparum Dd2 infected in human erythrocytes by lactate dehydrogenase assay; format: functional, organism-based; how it was run: as §1
[18] = test system: Plasmodium falciparum; assay: Antimalarial activity against erythrocyte stages of chloroquine-resistant Plasmodium falciparum W2 infected in human erythrocytes by lactate dehydrogenase assay; format: functional, organism-based; how it was run: as §1
[19] = test system: Plasmodium falciparum; assay: Antimalarial activity against erythrocyte stages of chloroquine-resistant Plasmodium falciparum RSA11 infected in human erythrocytes by lactate dehydrogenase assay; format: functional, organism-based; how it was run: as §1
[20] = test system: Plasmodium falciparum; assay: Resistance index, ratio of IC50 for chloroquine-resistant Plasmodium falciparum Dd2 to IC50 for chloroquine-sensitive Plasmodium falciparum D10; format: functional; how it was run: as §2
[21] = test system: Plasmodium falciparum; assay: Resistance index, ratio of IC50 for chloroquine-resistant Plasmodium falciparum W2 to IC50 for chloroquine-sensitive Plasmodium falciparum D10; format: functional; how it was run: as §2
[22] = test system: Plasmodium falciparum; assay: Resistance index, ratio of IC50 for chloroquine-resistant Plasmodium falciparum RSA11 to IC50 for chloroquine-sensitive Plasmodium falciparum D10; format: functional; how it was run: as §2
[23] = test system: Plasmodium berghei; assay: Antimalarial activity against Plasmodium berghei infected in NMRI mouse assessed as host survival time at 30 mg/kg, po administered as a single dose 4 hrs post infection (reference value: 4 days)
[24] = test system: Plasmodium berghei; assay: Antimalarial activity against Plasmodium berghei infected in NMRI mouse assessed as host survival time at 100 mg/kg, po administered as a single dose 4 hrs post infection (reference value: 4 days)
[25] = test system: Plasmodium berghei; assay: Antimalarial activity against Plasmodium berghei infected in NMRI mouse assessed as reduction of parasitemia level at 30 mg/kg, po administered as single dose 4 hrs post infection (reference value: 2.76%); parameters: scale not given: the % may be the effect or the level left
[26] = test system: Plasmodium berghei; assay: Antimalarial activity against Plasmodium berghei infected in NMRI mouse assessed as reduction of parasitemia level at 100 mg/kg, po administered as single dose 4 hrs post infection (reference value: 0.16%); parameters: scale not given: the % may be the effect or the level left
[27] = test system: Plasmodium berghei; assay: Antimalarial activity against Plasmodium berghei infected in NMRI mouse assessed as parasitized red blood cells level at 30 mg/kg, po administered as single dose 4 hrs post infection measured on day 4 (reference value: 78%)
[28] = test system: Plasmodium berghei; assay: Antimalarial activity against Plasmodium berghei infected in NMRI mouse assessed as parasitized red blood cells level at 100 mg/kg, po administered as single dose 4 hrs post infection measured on day 4 (reference value: 78%)
[29] = test system: Plasmodium berghei; assay: Antimalarial activity against Plasmodium berghei infected in NMRI mouse assessed as parasitized red blood cells level at 100 mg/kg, po administered on day 0, 1, 2 and 3 after postinfection measured on day 4 (reference value: 78%); format: functional
[30] = test system: Plasmodium berghei; assay: Antimalarial activity against Plasmodium berghei infected in NMRI mouse assessed as parasitized red blood cells level at 30 mg/kg, po administered on day 0, 1, 2 and 3 after postinfection measured on day 4 (reference value: 78%); format: functional
[31] = test system: Plasmodium berghei; assay: Antimalarial activity against Plasmodium berghei infected in NMRI mouse assessed as host survival time at 100 mg/kg, po administered on day 0, 1, 2 and 3 after postinfection (reference value: 4 days); format: functional; how it was run: as §3
[32] = test system: Plasmodium berghei; assay: Antimalarial activity against Plasmodium berghei infected in NMRI mouse assessed as host survival time at 30 mg/kg, po administered on day 0, 1, 2 and 3 after postinfection (reference value: 4 days); format: functional; how it was run: as §3
[33] = test system: Plasmodium berghei; assay: Antimalarial activity against Plasmodium berghei infected in NMRI mouse assessed as reduction of parasitemia level at 100 mg/kg, po administered on day 0, 1, 2 and 3 after postinfection (reference value: 0.12%); format: functional; parameters: scale not given: the % may be the effect or the level left
[34] = test system: Plasmodium berghei; assay: Antimalarial activity against Plasmodium berghei infected in NMRI mouse assessed as reduction of parasitemia level at 30 mg/kg, po administered on day 0, 1, 2 and 3 after postinfection (reference value: 0.38%); format: functional; parameters: scale not given: the % may be the effect or the level left

Structure (SMILES)	pKa [1]	pKa [2]	IC50 [3] [equivalents]	IC50 [4]	IC50 [5]	Ratio IC50 [6]	also measured
CN(Cc1ccc(Cl)cc1)Cc1ccccc1CNc1ccnc2cc(Cl)ccc12	7.44	9.6	1.4	1130 nM			
CN(Cc1ccc(CNc2ccnc3cc(Cl)ccc23)cc1)Cc1ccc(N(C)C)cc1	7.33	9.66	0.4	36 nM	47 nM	0.8	IC50 [7]: > 225 µM; selectivity ratio [8]: > 4790
COc1ccc(CN(C)Cc2ccccc2CNc2ccnc3cc(Cl)ccc23)cc1	7.47	9.85	0.46	134 nM	175 nM	0.8	
CN(Cc1ccc(Cl)cc1)Cc1cccc(CNc2ccnc3cc(Cl)ccc23)c1	7.55	9.89	0.66	85 nM	138 nM	0.6	
CN(Cc1ccc(Cl)cc1)Cc1ccc(CNc2ccnc3cc(Cl)ccc23)cc1	7.44	9.74	0.34	> 10 µg/mL	> 0.1 µg/mL		
CCN(CC)CCCC(C)Nc1ccnc2cc(Cl)ccc12 (stereo not given) [CHLOROQUINE]			1.9				inhibition [9]: Active
CN(Cc1ccccc1)Cc1cccc(CNc2ccnc3cc(Cl)ccc23)c1	7.63	9.77	0.69	43 nM	41 nM	1	IC50 [7]: 70 µM; selectivity ratio [8]: 1270; Activity [10]: 0.09%; Activity [11]: 0.1%; Time [12]: 30 days; Time [13]: 16.7 days; Activity [14]: 99.9%; Activity [15]: 99.9%; IC50 [16]: 36 µM
CN(Cc1ccc(N(C)C)cc1)Cc1cccc(CNc2ccnc3cc(Cl)ccc23)c1	7.36	9.67	0.5	281 nM	> 0.1 µg/mL		
CN(Cc1ccc(N(C)C)cc1)Cc1ccccc1CNc1ccnc2cc(Cl)ccc12	7.4	9.71	0.48	149 nM	178 nM	0.8	
COc1ccc(CN(C)Cc2ccc(CNc3ccnc4cc(Cl)ccc34)cc2)cc1	7.44	9.7	1.44	88 nM	130 nM	0.7	
CN(Cc1ccccc1)Cc1ccc(CNc2ccnc3cc(Cl)ccc23)cc1	7.56	9.9	0.32	25 nM	22 nM	0.9	IC50 [17]: 26 nM; IC50 [18]: 23 nM; IC50 [19]: 38 nM; IC50 [7]: > 249 µM; selectivity ratio [8]: > 9220; IC50 [16]: 69 µM; inhibition [9]: Active; Ratio IC50 [20]: 1.2; Ratio IC50 [21]: 1; Ratio IC50 [22]: 1.7; Time [23]: 6.7 days; Time [24]: 10 days; Activity [25]: 97%; Activity [26]: 99.8%; Activity [27]: 2.16%; Activity [28]: 0.12%
CC[C@H]1CN2CCc3cc(OC)c(OC)cc3[C@@H]2C[C@@H]1C[C@H]1NCCc2cc(OC)c(OC)cc21 [EMETINE]							IC50 [7]: 0.08 µM
COc1ccc(CN(C)Cc2cccc(CNc3ccnc4cc(Cl)ccc34)c2)cc1	7.38	9.67	0.52	120 nM	91 nM	1.3	
CN(Cc1ccccc1)Cc1ccccc1CNc1ccnc2cc(Cl)ccc12	7.57	9.85	1.1	122 nM	140 nM	0.9	Activity [29]: 0.09%; Activity [30]: 0.3%; Time [31]: 30 days; Time [32]: 20.7 days; Activity [33]: 99.9%; Activity [34]: 99.6%; IC50 [16]: 58 µM
